Assay results from ChEMBL document CHEMBL1828568, “Novel imaging agents for β-amyloid plaque based on the N-benzoylindole core” (Bioorg Med Chem Lett, 2011).

Legend:
[1] = Displacement of [125I]TZDM from amyloid beta (1 to 40) aggregates after 2 hrs by gamma counting
Method in brief: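 Competition binding against [125I]TZDM as radiolabeled standard, using Aβ1–40 aggregates; run in triplicate, results as mean ± SD.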

[2] = Binding affinity to amyloid beta fibrils
Method in brief: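 Competitive binding to Aβ1–40 aggregates, with [125I]TZDM as the radiolabeled reference ligand displaced by unlabeled test compound. Run in triplicate and reported as mean ± SD.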

Row | Structure (SMILES) | Ki [1] [nM] | Ki [2] [nM]
1 | COc1ccc2c(ccn2C(=O)/C=C/c2ccccc2)c1 | 68.2 | –
2 | COc1ccc2cc([C@H](C)C(=O)O)ccc2c1 [NAPROXEN] | – | 5.7
3 | CC(C)Cc1ccc([C@@H](C)C(=O)O)cc1 [(R)-IBUPROPHEN] | – | 11.3

The remaining lines, values ahead:

Row | Ki [1] [nM] | Ki [2] [nM] | Structure (SMILES)
4 | 10.2 | – | COc1ccc(/C=C/C(=O)n2ccc3cc(I)ccc32)cc1
5 | 25.4 | – | COc1ccc(/C=C/C(=O)n2ccc3cc(Br)ccc32)cc1
